Measured values as given in ChEMBL document CHEMBL3407426, “Synthesis and biological evaluations of novel endomorphin analogues containing α-hydroxy-β-phenylalanine (AHPBA) displaying mixed μ/δ opioid receptor agonist and δ opioid receptor antagonist activities” (Eur J Med Chem, 2015).
Active and inactive are the calls of the source. Where a SMILES comes first, the peptide text is derived from it. [ ]: non-standard residue; d: D form. ξ: configuration not given here. Dmt = Cc1cc(O)cc(C)c1C[C@H](N)C(=O)O; ξTiq(1-COOH) = O=C(O)C1NCCc2ccccc21

Legend:
Mus musculus [1] = assay: Antinociceptive activity in wild type C57BL/6J mouse assessed as latency to withdrawal tail at 30 nmol, icv treated with delta opioid receptor anatgonist naltrindole for 20 mins prior to compound addition measured after 30 mins by 55 degC warm-water tail withdrawal assay; type: functional, organism-based
Method in brief: (§1)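 Tail-withdrawal test at 55 °C, read 30 min after i.c.v. dosing (100 or 30 nmol), in MOR KO or KOR KO mice. Wild-type C57BL/6J mice were instead pretreated with naltrindole 20 mg/kg, route given as i.p. in the methods and s.c. in the legend, 20 min before dosing. n = 8 mice; one-way ANOVA with Tukey's test.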

Mus musculus [2] = assay: Antinociceptive activity in C57BL/6J mouse assessed as latency to withdrawal tail at 100 nmol, icv measured up to 80 mins by 55 degC warm-water tail withdrawal assay; type: functional, organism-based
Method in brief: (§2)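 Mouse 55 °C warm-water tail-withdrawal test with a baseline latency taken before dosing and a 15 s cut-off. Single i.c.v. injection of 5 µL into the lateral ventricle under light isoflurane. Latency measured at 10-min intervals, with dose–response values taken at peak: 20 min for peptides, 30 min for morphine. Mean % antinociception from 8 mice; ED₅₀ with 95% CI.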

[3] = target: T1, Delta-type opioid receptor (Homo sapiens, UniProt P41143); assay: Agonist activity at delta opioid receptor (unknown origin) expressed in CHO cells assessed as change in cell morphology at 3.3 uM measured over 30 mins by label free binding assay relative to DPDPE; type: cell-based
Method in brief: (§3)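 Label-free biosensor (BIND) measuring cell spreading as increase in peak wavelength value. MOR in HEK293 cells, DOR in CHO cells, seeded 2 × 10⁴/well on fibronectin/collagen/albumin-coated plates and incubated overnight. Assay buffer was HBSS with 0.5–1% DMSO, equilibrated 30 min at room temperature before a baseline read. Compound added to a final 3.3 µM and read over 30 min. Response given as % of DAMGO 300 nM (MOR, n = 2) or DPDPE 10 nM (DOR, n = 4).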

Mus musculus [4] = assay: Antinociceptive activity in icv dosed C57BL/6J mouse assessed as latency to withdrawal tail administered first dose for 8 hrs followed by second dose measured after 20 mins by 55 degC warm-water tail withdrawal assay; type: functional
Method in brief: (§4)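 Acute tolerance in the mouse 55 °C warm-water tail-withdrawal test, 15 s cut-off. First i.c.v. dose at time 0 (morphine 3 nmol or test peptide 2 nmol), then a second i.c.v. dose of 0.1–100 nmol 8 h later. Latency read 30 min after the second dose for morphine and 20 min for the peptide. n = 8 mice per point; ED₅₀ with 95% CI by nonlinear regression.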

Mus musculus [5] = assay: Antinociceptive activity in icv dosed C57BL/6J mouse assessed as latency to withdrawal tail after 20 mins by 55 degC warm-water tail withdrawal assay; type: functional; method in brief: as §2
[6] = Half life in rat brain homogenate at 10 uM; type: ADME, tissue-based
Method in brief: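 Peptide at a final 10 µM in rat brain homogenate (protein 21.2 mg/mL), incubated at 37 °C. Aliquots quenched in acetonitrile with internal standard in triplicate, centrifuged, and analysed by LC-MS/MS in MRM mode. Half-life from pseudo-first-order loss of the analyte/internal-standard ratio; mean of at least three experiments ± SEM.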

[7] = target: Mu-type opioid receptor (Homo sapiens) (UniProt P35372); assay: Agonist activity at mu opioid receptor (unknown origin) expressed in HEK293 cells assessed as change in cell morphology at 3.3 uM measured over 30 mins by label free binding assay relative to DAMGO; type: cell-based; method in brief: as §3
[8] = target: Delta-type opioid receptor (Rattus norvegicus, UniProt P33533); assay: Displacement of [3H]DPDPE from rat cortex delta opioid receptor after 2.5 hrs by liquid scintillation counting analysis
Mus musculus [9] = assay: Inhibition of delta opioid receptor agonist SNC-80-induced antinociceptive activity in C57BL/6J mouse assessed as latency to withdrawal tail at 30 nmol, icv administered 90 mins prior to SNC-80 treatment measured after 40 mins by 55 degC warm-water tail withdrawal assay; type: functional, organism-based
Method in brief: (§5)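 C57BL/6J mice given 30 nmol i.c.v. 90 min before morphine 10 mg/kg i.p., U50,488 10 mg/kg i.p., or SNC-80 100 nmol i.c.v. Tail-withdrawal at 55 °C measured 40 min after the agonist. n = 8 mice; Student's t-test.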

Mus musculus [10] = assay: Antinociceptive activity in kappa opioid receptor knock out mouse assessed as latency to withdrawal tail at 30 nmol, icv after 30 mins by 55 degC warm-water tail withdrawal assay; type: functional, organism-based; method in brief: as §1
Mus musculus [11] = assay: Antinociceptive activity in mu opioid receptor knock out mouse assessed as latency to withdrawal tail at 30 nmol, icv after 30 mins by 55 degC warm-water tail withdrawal assay; type: functional, organism-based; method in brief: as §1
[12] = target: T1, Delta-type opioid receptor; assay: Agonist activity at delta opioid receptor (unknown origin) expressed in CHO cells assessed as inhibition of forskolin-induced cAMP production at 500 nM after 30 mins by europium cryptate/d2 dye-based FRET analysis relative to DPDPE; type: functional, cell-based
Method in brief: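 DOR-expressing CHO cells, 20,000/well, exposed to test compound at 500 nM with 4 µM forskolin in PBS containing 1 mM IBMX for 30 min at room temperature. Cells then lysed with Europium cryptate and d2 acceptor reagents for 1 h, and cAMP read by FRET. Expressed as % of the 500 nM DPDPE response, n = 4.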

Mus musculus [13] = assay: Toxicity in C57BL/6J mouse assessed as impairment of locomotor co-ordination at 100 nmol, icv administered 15 mins prior to assessment in accelerated speed trials measured over 60 mins by rotorod test; type: organism-based; conditions: in vivo, icv_or_intrathecal, 1 h
Method in brief: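 Rotorod test after seven habituation trials, the last used as baseline. Mice given vehicle (50% DMSO) or 100 nmol i.c.v. Latency to fall recorded over 60 min and expressed as % change from baseline per 10 min. 8–18 mice; two-way ANOVA.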

[14] = target: T1, Delta-type opioid receptor; assay: Agonist activity at delta opioid receptor (unknown origin) expressed in CHO cells assessed as change in cell morphology measured over 30 mins by label free binding assay; type: cell-based
Method in brief: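 DOR-expressing CHO cells on coated plates in a label-free BIND biosensor, with the increase in peak wavelength value read over 30 min after compound addition. HBSS buffer with 0.5–1% DMSO, baseline read first. Points are means of two separate assays.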

Mus musculus [15] = assay: Inhibition of kappa opioid receptor agonist U50,488-induced antinociceptive activity in C57BL/6J mouse assessed as latency to withdrawal tail at 30 nmol, icv administered 90 mins prior to U50,488 treatment measured after 40 mins by 55 degC warm-water tail withdrawal assay; type: functional, organism-based; method in brief: as §5
Mus musculus [16] = assay: Inhibition of mu opioid receptor agonist morphine-induced antinociceptive activity in C57BL/6J mouse assessed as latency to withdrawal tail at 30 nmol, icv administered 90 mins prior to morphine treatment measured after 40 mins by 55 degC warm-water tail withdrawal assay; type: functional, organism-based; method in brief: as §5
Mu-type opioid receptor = Mu-type opioid receptor (Rattus norvegicus, UniProt P33535); assay: Displacement of [3H]DAMGO from rat cortex mu opioid receptor after 30 mins by liquid scintillation counting analysis
Method in brief: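 Rat cortex membranes prepared in 50 mM Tris pH 7.4, spun 16,500 rpm for 10 min, and incubated 30 min at 37 °C. Competition against [³H]DAMGO. Assay ended by filtration on BSA-soaked GF/B filters. Ki values are means of two experiments.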

Mus musculus [17] = assay: Antinociceptive activity in mu opioid receptor knock out mouse assessed as latency to withdrawal tail at 100 nmol, icv after 30 mins by 55 degC warm-water tail withdrawal assay; type: functional, organism-based; method in brief: as §1
Mus musculus [18] = assay: Antinociceptive activity in wild type C57BL/6J mouse assessed as latency to withdrawal tail at 100 nmol, icv treated with delta opioid receptor anatgonist naltrindole for 20 mins prior to compound treatment measured after 30 mins by 55 degC warm-water tail withdrawal assay; type: functional, organism-based; method in brief: as §1
Mus musculus [19] = assay: Antinociceptive activity in kappa opioid receptor knock out mouse assessed as latency to withdrawal tail at 100 nmol, icv after 30 mins by 55 degC warm-water tail withdrawal assay; type: functional, organism-based; method in brief: as §1
Mus musculus [20] = assay: Antinociceptive activity in icv dosed C57BL/6J mouse assessed as latency to withdrawal tail after 30 mins by 55 degC warm-water tail withdrawal assay; type: functional; method in brief: as §2
Mus musculus [21] = assay: Antinociceptive activity in icv dosed C57BL/6J mouse assessed as latency to withdrawal tail administered first dose for 8 hrs followed by second dose measured after 30 mins by 55 degC warm-water tail withdrawal assay; type: functional; method in brief: as §4

T1 sequence (P41143 whole entry): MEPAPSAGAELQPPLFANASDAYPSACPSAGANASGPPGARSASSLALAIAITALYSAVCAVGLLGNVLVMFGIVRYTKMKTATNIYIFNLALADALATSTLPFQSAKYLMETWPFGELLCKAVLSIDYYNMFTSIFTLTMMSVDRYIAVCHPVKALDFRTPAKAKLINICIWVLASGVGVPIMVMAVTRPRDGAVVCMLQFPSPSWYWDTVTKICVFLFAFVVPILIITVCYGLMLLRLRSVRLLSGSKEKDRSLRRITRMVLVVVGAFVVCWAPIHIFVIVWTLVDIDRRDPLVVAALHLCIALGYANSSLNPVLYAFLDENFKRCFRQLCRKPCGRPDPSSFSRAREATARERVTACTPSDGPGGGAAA
Sequence of Mu-type opioid receptor (Homo sapiens) (P35372 whole entry): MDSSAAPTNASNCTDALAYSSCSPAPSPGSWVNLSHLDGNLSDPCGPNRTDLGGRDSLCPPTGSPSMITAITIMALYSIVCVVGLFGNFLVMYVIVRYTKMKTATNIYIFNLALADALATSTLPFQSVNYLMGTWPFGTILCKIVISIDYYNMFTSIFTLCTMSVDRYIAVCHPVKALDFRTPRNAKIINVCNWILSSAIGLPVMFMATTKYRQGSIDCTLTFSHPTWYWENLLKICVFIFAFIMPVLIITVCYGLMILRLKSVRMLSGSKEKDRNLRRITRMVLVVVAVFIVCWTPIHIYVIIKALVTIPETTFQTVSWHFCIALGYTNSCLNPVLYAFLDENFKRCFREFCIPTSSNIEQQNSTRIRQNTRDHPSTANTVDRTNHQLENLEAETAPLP
Sequence of Delta-type opioid receptor (Rattus norvegicus, UniProt P33533) (P33533 whole entry): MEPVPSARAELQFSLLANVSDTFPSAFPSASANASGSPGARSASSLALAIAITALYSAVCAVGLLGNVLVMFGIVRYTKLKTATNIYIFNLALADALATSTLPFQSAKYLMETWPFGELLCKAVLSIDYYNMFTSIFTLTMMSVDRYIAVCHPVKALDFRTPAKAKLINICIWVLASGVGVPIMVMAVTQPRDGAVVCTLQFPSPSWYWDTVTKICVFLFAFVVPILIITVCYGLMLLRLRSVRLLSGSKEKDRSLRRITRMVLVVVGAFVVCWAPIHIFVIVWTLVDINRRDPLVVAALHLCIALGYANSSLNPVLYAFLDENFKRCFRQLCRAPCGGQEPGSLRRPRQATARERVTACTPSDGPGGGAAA
Sequence of Mu-type opioid receptor (P33535 whole entry): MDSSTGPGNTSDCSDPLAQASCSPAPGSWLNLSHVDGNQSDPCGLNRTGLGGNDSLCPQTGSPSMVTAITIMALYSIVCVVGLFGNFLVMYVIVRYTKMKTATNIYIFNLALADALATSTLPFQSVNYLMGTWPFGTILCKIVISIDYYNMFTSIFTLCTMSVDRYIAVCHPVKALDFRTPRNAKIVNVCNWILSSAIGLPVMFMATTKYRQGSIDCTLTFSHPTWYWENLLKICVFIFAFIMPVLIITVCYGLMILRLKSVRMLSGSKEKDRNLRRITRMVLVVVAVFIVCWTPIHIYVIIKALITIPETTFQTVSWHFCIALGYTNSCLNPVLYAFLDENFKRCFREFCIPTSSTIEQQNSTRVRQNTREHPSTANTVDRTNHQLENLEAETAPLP

**Q.** With `Cc1cc(O)cc(C)c1C[C@H](N)C(=O)N1CCc2ccccc2C1C(=O)N[C@@H](Cc1ccccc1)[C@@H](O)C(=O)N[C@@H](Cc1ccccc1)C(N)=O` (stereo partly drawn) as the compound, how does the Activity (Mus musculus [1]) read?
**A.** inactive

**Q.** And the Activity (Mus musculus [2])?
**A.** Active

**Q.** And the Activity [3]?
**A.** 30%

**Q.** And the ED50 (Mus musculus [4])?
**A.** 0.86 nmol

**Q.** And the Activity (Mus musculus [5])?
**A.** Dose-dependent effect

**Q.** And the ED50 (Mus musculus [5])?
**A.** 1.98 nmol

**Q.** What about the half-life at 10 µM [6] of the same compound?
**A.** > 120 min

**Q.** What about the Activity [7] of the same compound?
**A.** 42%

**Q.** And the Ki [8]?
**A.** 0.7 nM

**Q.** And the inhibition (Mus musculus [9])?
**A.** Active

**Q.** And the Activity (Mus musculus [10])?
**A.** inactive

**Q.** And the Activity (Mus musculus [11])?
**A.** inactive

**Q.** What about the inhibition [12] of the same compound?
**A.** 66%

**Q.** And the Activity (Mus musculus [13])?
**A.** Non-toxic

**Q.** What about the EC50 [14] of the same compound?
**A.** 23 nM

**Q.** What about the inhibition (Mus musculus [15]) of the same compound?
**A.** inactive

**Q.** What about the inhibition (Mus musculus [16]) of the same compound?
**A.** inactive

**Q.** What about the Ki (Mu-type opioid receptor) of the same compound?
**A.** 8 nM

**Q.** With `Cc1cc(O)cc(C)c1C[C@H](N)C(=O)N1CCc2ccccc2C1C(=O)N[C@@H](Cc1ccccc1)C(=O)N[C@@H](Cc1ccccc1)C(N)=O` (stereo partly drawn) (H-[Dmt][ξTiq(1-COOH)]FF-NH2) as the compound, how does the Activity [3] read?
**A.** 46%

**Q.** What about the Activity (Mus musculus [17]) of the same compound?
**A.** inactive

**Q.** What about the Activity (Mus musculus [18]) of the same compound?
**A.** inactive

**Q.** And the Activity (Mus musculus [5])?
**A.** Dose-dependent effect

**Q.** What about the ED50 (Mus musculus [5]) of the same compound?
**A.** 21.7 nmol

**Q.** What about the half-life at 10 µM [6] of the same compound?
**A.** 6.11 min

**Q.** And the Activity (Mus musculus [19])?
**A.** inactive

**Q.** What about the Activity [7] of the same compound?
**A.** 61%

**Q.** What about the Ki [8] of the same compound?
**A.** 2 nM

**Q.** What about the inhibition [12] of the same compound?
**A.** 73%

**Q.** And the Activity (Mus musculus [13])?
**A.** Toxic

**Q.** And the Ki (Mu-type opioid receptor)?
**A.** 5 nM

**Q.** What does the source list for `CN1CC[C@]23c4c5ccc(O)c4O[C@H]2[C@@H](O)C=C[C@H]3[C@H]1C5` [MORPHINE]?
**A.** Activity (Mus musculus [20]): Dose-dependent effect; ED50 (Mus musculus [20]): 2.35 nmol; ED50 (Mus musculus [21]): 22.5 nmol
